Data: ChEMBL document CHEMBL2429857, “Synthesis and pharmacological evaluation of pyrazolopyrimidopyrimidine derivatives: anti-inflammatory agents with gastroprotective effect in rats” (2013)

Experiments:
Rattus norvegicus [1] = experiment: Gastroprotective activity in Wistar rat assessed as inhibition of HCl/ethanol-induced gastric ulcer at 100 mg/kg, ip administered 30 mins prior to HCl/ethanol challenge measured after 1 hr relative to vehicle-treated control; format: functional; settings: Stomach, route intraperitoneal
In short: (§1)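 Male Wistar rats (150–170 g), fasted 24 h, six per group. Vehicle (Tween 80/ethanol/saline 1/1/18) or treatment given i.p.; 30 min later, oral 150 mM HCl/EtOH (40:60, v/v), 1 ml/100 g. Killed 1 h afterwards. Stomachs opened along the greater curvature and stretched out. Summed lesion length (mm) taken as lesion index; % inhibition against vehicle controls. Mean ± SEM, Student's t test.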

Rattus norvegicus [2] = experiment: Antiinflammatory activity in Wistar rat assessed as inhibition of carrageenan-induced paw edema at 100 mg/kg, ip administered 30 mins prior to carrageenan challenge measured after 3 hrs relative to vehicle-treated control; format: functional; settings: route intraperitoneal
In short: (§2)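 Adult male Wistar rats (150–170 g), fasted overnight with water, n = 6 per group. Vehicle (Tween 80/absolute ethanol/0.9 % saline 1:1:18; 2.5 ml/kg) or drug given i.p. 30 min before 0.05 ml of 1 % carrageenan into the left hind paw. Paw volume to the tibiotarsal joint measured by plethysmometer at 0, 1, 3, 5 h. Oedema = VT − V0; % inhibition against vehicle controls. Mean ± SEM, Student's t test.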

Rattus norvegicus [3] = experiment: Antiinflammatory activity in Wistar rat assessed as inhibition of carrageenan-induced paw edema at 50 mg/kg, ip administered 30 mins prior to carrageenan challenge measured after 1 hr relative to vehicle-treated control; format: functional; settings: route intraperitoneal; in short: as §2
Rattus norvegicus [4] = experiment: Antiinflammatory activity in Wistar rat assessed as inhibition of carrageenan-induced paw edema at 100 mg/kg, ip administered 30 mins prior to carrageenan challenge measured after 1 hr relative to vehicle-treated control; format: functional; settings: route intraperitoneal; in short: as §2
Rattus norvegicus [5] = experiment: Gastroprotective activity in Wistar rat assessed as inhibition of HCl/ethanol-induced gastric ulcer at 50 mg/kg, ip administered 30 mins prior to HCl/ethanol challenge measured after 1 hr relative to vehicle-treated control; format: functional; settings: Stomach, route intraperitoneal; in short: as §1
Rattus norvegicus [6] = experiment: Antiinflammatory activity in Wistar rat assessed as inhibition of carrageenan-induced paw edema at 100 mg/kg, ip administered 30 mins prior to carrageenan challenge measured after 5 hrs relative to vehicle-treated control; format: functional; settings: route intraperitoneal; in short: as §2
Rattus norvegicus [7] = experiment: Antiinflammatory activity in ip dosed Wistar rat assessed as inhibition of carrageenan-induced paw edema administered 30 mins prior to carrageenan challenge measured after 1 to 5 hrs relative to vehicle-treated control; format: functional, organism-based; in short: as §2
Rattus norvegicus [8] = experiment: Antiinflammatory activity in Wistar rat assessed as inhibition of carrageenan-induced paw edema at 50 mg/kg, ip administered 30 mins prior to carrageenan challenge measured after 3 hrs relative to vehicle-treated control; format: functional; settings: route intraperitoneal; in short: as §2
Rattus norvegicus [9] = experiment: Antiinflammatory activity in Wistar rat assessed as inhibition of carrageenan-induced paw edema at 50 mg/kg, ip administered 30 mins prior to carrageenan challenge measured after 5 hrs relative to vehicle-treated control; format: functional; settings: route intraperitoneal; in short: as §2

| SMILES | inhibition in vivo at 100 mg/kg (Rattus norvegicus [1]) | inhibition in vivo at 100 mg/kg (Rattus norvegicus [2]) | inhibition in vivo at 50 mg/kg (Rattus norvegicus [3]) | inhibition in vivo at 100 mg/kg (Rattus norvegicus [4]) | inhibition in vivo at 50 mg/kg (Rattus norvegicus [5]) | inhibition in vivo at 100 mg/kg (Rattus norvegicus [6]) | inhibition (Rattus norvegicus [7]) | inhibition in vivo at 50 mg/kg (Rattus norvegicus [8]) | inhibition in vivo at 50 mg/kg (Rattus norvegicus [9]) |
| --- | --- | --- | --- | --- | --- | --- | --- | --- | --- |
| Cc1nn(-c2ccccc2)c2ncn3c(=N)c(C#N)cnc3c12 | 64.7% | 56.8% | 42.6% | 80.4% | 48.6% | 58.1% | Dose-dependent effect | 40.6% | 39.8% |
| CN/C(=N\CCSCc1nc[nH]c1C)NC#N [CIMETIDINE] | 74% | – | – | – | – | – | – | – | – |
| Cc1nc2c3c(C)nn(-c4ccccc4)c3ncn2c(=N)c1C#N | – | 71.4% | 59.2% | 92.2% | 68.4% | 62.8% | Dose-dependent effect | 59% | 58% |
| CCOC(=O)c1c(CC)nc2c3c(C)nn(-c4ccccc4)c3ncn2c1=N | 52.2% | 42.9% | 32% | 65.7% | 40.2% | 40.2% | Dose-dependent effect | 28.8% | 25.1% |
| CCOC(=O)c1c(C)nc2c3c(C)nn(-c4ccccc4)c3ncn2c1=N | 91.4% | 82.8% | 62.3% | 94.2% | 72.5% | 68.8% | Dose-dependent effect | 60% | 59.4% |
